T1: recombinant CYP2J2 (Homo sapiens, UniProt P51589)
T1 sequence (P51589 1-502): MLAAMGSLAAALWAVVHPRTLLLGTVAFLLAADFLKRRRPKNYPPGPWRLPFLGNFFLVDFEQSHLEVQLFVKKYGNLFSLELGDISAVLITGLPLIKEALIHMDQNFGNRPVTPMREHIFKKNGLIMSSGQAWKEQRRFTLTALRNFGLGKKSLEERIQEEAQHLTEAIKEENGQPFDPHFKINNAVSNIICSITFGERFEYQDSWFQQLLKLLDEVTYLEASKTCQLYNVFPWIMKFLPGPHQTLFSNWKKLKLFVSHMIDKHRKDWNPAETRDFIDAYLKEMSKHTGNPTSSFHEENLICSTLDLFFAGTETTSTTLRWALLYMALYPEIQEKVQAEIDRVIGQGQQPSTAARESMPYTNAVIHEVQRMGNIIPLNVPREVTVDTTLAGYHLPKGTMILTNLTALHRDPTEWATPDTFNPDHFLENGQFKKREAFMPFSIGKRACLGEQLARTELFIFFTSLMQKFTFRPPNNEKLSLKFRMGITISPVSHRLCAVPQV

B1: recombinant CYP2J2 (Homo sapiens) (protein)
chain: T1 sequence (P51589 1-502)

Key:
[1] = system: human brain microsomes (HBMs); experiment: Screening of STS‐135 oxidative metabolism with HBMs; assay type: in vitro ADME; conditions: STS‐135 50 µmol/L
Procedure, shortened: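 Pooled 50-donor human brain microsomes with test compound (50 µmol/L, 2% DMSO) in 0.1 mol/L KPO₄, pH 7.4. Stopped with equal-volume ethanol, centrifuged; UPLC-UV at 300 nm for M21/M25. No-substrate, no-protein and no-NADPH controls; triplicate; nmol/mg protein/min.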

[2] = Time‐dependent metabolism of STS‐135 in genotyped HLMs CYP3A5*1/*1; assay type: in vitro ADME; conditions: human, genotyped CYP3A5*1/*1 human liver microsomes, pH 7.4
Procedure, shortened: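 CYP3A5-genotyped human liver microsomes (*1/*1 or *3/*3) incubated with test compound in 0.1 mol/L KPO₄, pH 7.4, with NADPH-regenerating system at 37°C. Sampled at 0, 10, 20, 30, 45, 60, 90 and 120 min, ethanol-stopped, centrifuged and analysed by UPLC-UV (300 nm) for parent depletion. Half-life determined directly by linear regression; triplicate reactions.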

[3] = target: T1, recombinant CYP2J2
[4] = system: human hepatocytes; conditions: oxidation, hydrolysis, and glucuronidation; cited from earlier work
[5] = system: CB1 receptor; conditions: cited from earlier work
[6] = system: CB2 receptor; conditions: cited from earlier work
[7] = substrate: O=C(NC12CC3CC(CC(C3)C1)C2)c1cn(CCCCCF)c2ccccc12; experiment: not read; conditions: 37.0 °C

Molecule | Specific activity, formation of M21 [1] | Specific activity, formation of M25 [1] | half-life [2] [min] | K m, production of M25 (Figure 6 legend) [3] | Number of metabolites formed [4] [metabolites] | Agonist activity at CB1 receptor [5] | Agonist activity at CB2 receptor [6] | Km [7] [µM] | Vmax [7] [pmol/min/mg protein]
O=C(NC12CC3CC(CC(C3)C1)C2)c1cn(CCCCCF)c2ccccc12 [STS‐135, N‐(adamantan‐1‐yl)‐1‐(5‐fluoropentyl)‐1H‐indole‐3‐carboxamide] | no detectable metabolites | no detectable metabolites | 21.1 | 11.2389 ± 1.733 | 29 | potent agonist | potent agonist |  | 
B1 |  |  |  |  |  |  |  | 11.2 ± 1.7 | 17.2 ± 0.5
